Source: ChEMBL document CHEMBL1141177, “The novel L- and D-amino acid derivatives of hydroxyurea and hydantoins: synthesis, X-ray crystal structure study, and cytostatic and antiviral activity evaluations” (J Med Chem, 2005)
Converted amounts (≈) assume the structure as drawn.

Key:
MCF7 = assay: Inhibition of breast carcinoma cell line (MCF-7) growth; type: functional, cell-based; conditions: Homo sapiens
Summary of the method: (§1)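 Monolayers in DMEM with 10% FBS, 2 mM L-glutamine, penicillin/streptomycin, 37 °C, 5% CO2. Cells seeded on day 0, then compounds added in 5- and 10-fold dilutions (10^-8–10^-4 M) for 72 h. MTT read-out at 570 nm. Percent growth calculated relative to time-zero and untreated OD. Quadruplicates in three experiments; IC50 by linear interpolation, highest concentration reported as ">" when not reached.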

L1210 = assay: Inhibition of murine leukemia cells (L1210) growth; type: functional, cell-based; conditions: Mus musculus
HEL [1] = assay: Minimum cytotoxic concentration of compound that causes alteration of cell morphology in human embryonic lung cells; type: functional
Summary of the method: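 Human embryonic lung (HEL) cells were examined microscopically. MCC is the minimum concentration that causes a detectable alteration of cell morphology.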

WI-38 = assay: Inhibition of normal human fibroblast cell line (WI 38) growth; type: functional, cell-based; summary of the method: as §1
MIA PaCa-2 = assay: Inhibition of pancreatic carcinoma cell line (MiaPaCa-2) growth; type: functional, cell-based; conditions: Homo sapiens; summary of the method: as §1
[2] = Effective concentration required to reduce plaque formation by AD-169 strain of CMV virus in Human embryonic lung cells; type: functional, cell-based
Summary of the method: (§2)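 Plaque reduction assay in human embryonic lung (HEL) cell cultures, virus input 100 plaque forming units. Viruses: CMV strains AD-169 and Davis, VZV TK+ strain OKA and TK− strain 07/1. EC50 is the concentration that reduces virus plaque formation by 50%.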

HEp-2 = assay: Inhibition of laryngeal carcinoma cell line (Hep-2) growth; type: functional, cell-based; conditions: Homo sapiens; summary of the method: as §1
MOLT-4 = assay: Inhibition of human T-lymphocyte cell line (Molt4/C8) growth; type: functional, cell-based
[3] = Effective concentration required to reduce plaque formation by Davis strain of CMV virus in Human embryonic lung cells; type: functional, cell-based; summary of the method: as §2
HEL [4] = assay: Cytotoxic concentration to reduce the 50% cell growth of human embryonic lung cells; type: functional
SW-620 = assay: Inhibition of colon carcinoma cell line (SW 620) growth; type: functional, cell-based; conditions: Homo sapiens; summary of the method: as §1
Human alphaherpesvirus 3 [5] = assay: Effective concentration of compound required to reduce plaque formation by OKA strain of thymidine kinase positive VZ virus TK+ in human embryonic lung cells; type: functional, organism-based; conditions: Human alphaherpesvirus 3, lung
Human alphaherpesvirus 3 [6] = assay: Reduction of plaque formation by VZV07/1 strain of thymidine kinase(TK-) deficient VZ virus in human embryonic lung cells; type: functional, organism-based; conditions: Human alphaherpesvirus 3, lung
HeLa = assay: Inhibition of cervical carcinoma cell line (HeLa) growth; type: functional, cell-based; conditions: Homo sapiens; summary of the method: as §1
[7] = Homo sapiens, HEL, read-out: CC50

| Compound | IC50 (MCF7) | IC50 (L1210) | MCC (HEL [1]) | IC50 (WI-38) | IC50 (MIA PaCa-2) | EC50 [2] | IC50 (HEp-2) | IC50 (MOLT-4) | EC50 [3] | CC50 (HEL [4]; [7]) | IC50 (SW-620) | EC50 (Human alphaherpesvirus 3 [5]) | EC50 (Human alphaherpesvirus 3 [6]) | IC50 (HeLa) | CC50 (HEL [4]) |
| --- | --- | --- | --- | --- | --- | --- | --- | --- | --- | --- | --- | --- | --- | --- | --- |
| O=C(NC1CCCCC1)C(NC(=O)n1nnc2ccccc21)c1ccccc1 (stereo unspecified) | 57.6 µM | 95 µM | ≥ 16 µg/mL | > 100 µM | ≥ 100 µM | > 3.2 µg/mL | 69.7 µM | 92 µM | > 16 µg/mL | 15 µg/mL (≈ 39.7 µM) | > 100 µM | > 0.64 µg/mL | > 3.2 µg/mL | 67 µM |  |
| CCC(C)C1NC(=O)N(C2CCCCC2)C1=O (stereo unspecified) |  |  |  |  |  |  |  | > 200 µM |  |  |  |  |  |  |  |
| CC(C)C(NC(=O)n1nnc2ccccc21)C(=O)NC1CCCC1 (stereo unspecified) | 79.3 µM | > 200 µM | > 200 µg/mL | ≥ 100 µM | > 100 µM | > 200 µg/mL | 60.3 µM | > 200 µM | > 200 µg/mL |  | > 200 µM | > 80 µg/mL | > 200 µg/mL | 96.4 µM |  |
| O=C(NC(c1ccccc1)c1ccccc1)C(Cc1ccccc1)NC(=O)n1nnc2ccccc21 (stereo unspecified) | 16.3 µM | 17 µM | 80 µg/mL | 14.3 µM | 23.9 µM | > 16 µg/mL | 40.5 µM | 15 µM |  | 17.3 µg/mL (≈ 36.4 µM) | 37.6 µM | > 0.13 µg/mL | > 0.13 µg/mL | 30.2 µM |  |
| O=C(NC(c1ccccc1)c1ccccc1)C(NC(=O)n1nnc2ccccc21)c1ccccc1 (stereo unspecified) | 34.2 µM | 114 µM | 80 µg/mL | 100 µM | 42.5 µM | > 16 µg/mL | 59.1 µM | 89 µM | > 16 µg/mL | 38.3 µg/mL (≈ 83 µM) | 51.7 µM | > 3.2 µg/mL | > 3.2 µg/mL | 33.3 µM |  |
| O=C(NO)NC(Cc1ccccc1)C(=O)N1CCCC1 (stereo unspecified) | > 100 µM | > 200 µM |  | ≥ 100 µM | > 100 µM |  | ≥ 100 µM | 192 µM |  |  | > 100 µM |  |  | > 100 µM |  |
| CCC(C)C(NC(=O)n1nnc2ccccc21)C(=O)NC(c1ccccc1)c1ccccc1 (stereo unspecified) |  |  |  |  |  |  |  | 79 µM |  |  |  |  |  |  |  |
| O=C(NCc1ccccc1)C(Cc1ccccc1)NC(=O)n1nnc2ccccc21 (stereo unspecified) |  |  |  |  |  |  |  | 145 µM |  |  |  |  |  |  |  |
| O=C(NC1CCCCC1)C(Cc1ccccc1)NC(=O)n1nnc2ccccc21 (stereo unspecified) | 20.7 µM | 126 µM | 80 µg/mL | 63.2 µM | ≥ 100 µM | > 16 µg/mL | 64.5 µM | 116 µM | > 16 µg/mL | 33 µg/mL (≈ 84.3 µM) | 110 µM |  |  | 34.3 µM |  |
| O=C(NO)NC(Cc1ccccc1)C(=O)NC1CCCCC1 (stereo unspecified) | ≥ 100 µM | 18 µM |  | > 100 µM | 30.6 µM |  | 94.2 µM | 19 µM |  |  | 100 µM |  |  | 58 µM |  |
| CCC(C)C(NC(=O)NO)C(=O)NC1CCCC1 (stereo unspecified) |  |  |  |  |  |  |  | > 100 µM |  |  |  |  |  |  |  |
| CCC(C)C1NC(=O)N(Cc2ccccc2)C1=O (stereo unspecified) |  |  |  |  |  |  |  | > 200 µM |  |  |  |  |  |  |  |
| O=C(C(Cc1ccccc1)NC(=O)n1nnc2ccccc21)N1CCCC1 (stereo unspecified) | ≥ 100 µM | 133 µM | > 200 µg/mL | > 100 µM | > 100 µM | > 200 µg/mL | ≥ 100 µM | 123 µM | > 200 µg/mL | 148 µg/mL (≈ 406 µM) | > 100 µM | 117 µg/mL (≈ 322 µM) | 106 µg/mL (≈ 292 µM) | > 100 µM |  |
| CC(C)C1NC(=O)N(C2CCCCC2)C1=O (stereo unspecified) | > 100 µM | > 200 µM | ≥ 100 µg/mL | > 100 µM | > 100 µM | 45 µg/mL (≈ 201 µM) | 100 µM | > 200 µM | 41 µg/mL (≈ 183 µM) | > 50 µg/mL | > 100 µM | 45 µg/mL (≈ 201 µM) | 29 µg/mL (≈ 129 µM) | > 100 µM |  |
| CCC(C)C(NC(=O)NO)C(=O)NCc1ccccc1 (stereo unspecified) |  |  |  |  |  |  |  | 126 µM |  |  |  |  |  |  |  |
| O=C(NO)NC(C(=O)N1CCCCC1)c1ccccc1 (stereo unspecified) | > 100 µM | 80 µM |  | 6.7 µM | > 100 µM |  | > 100 µM | 125 µM |  |  | > 100 µM |  |  | > 100 µM |  |
| CCC(C)C1NC(=O)N(C2CCCC2)C1=O (stereo unspecified) |  |  |  |  |  |  |  | > 200 µM |  |  |  |  |  |  |  |
| CCC(C)C(NC(=O)NO)C(=O)NC1CCCCC1 (stereo unspecified) | > 100 µM | 89 µM |  | > 100 µM | > 100 µM |  | > 100 µM | 150 µM |  |  | > 100 µM |  |  | > 100 µM |  |
| Nc1nc2c(ncn2COCCO)c(=O)[nH]1 [ACYCLOVIR] |  |  | > 400 µg/mL |  |  |  |  |  |  | 200 µg/mL (≈ 888 µM) |  |  |  |  | 200 µg/mL (≈ 888 µM) |
